Test results: ChEMBL document CHEMBL1140720, “Novel prodrugs of tegafur that display improved anticancer activity and antiangiogenic properties” (J Med Chem, 2008)
Activity calls are given as the source filed them. The rule behind the calls is not given here.

Key:
[1] = Anticancer activity against human astrocytes cells after 72 hrs by Hoechst test; type: ADME, cell-based, Astrocyte; conditions: for IC50: Homo sapiens, Astrocyte, 72 h; for IC90 at 72 h: human, human astrocytes
Method in brief: (§1)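 Cells seeded at 0.5–1 × 10^4/well for 24 h, then exposed in triplicate to a concentration titration for 72 h. Drug stock 0.5 M in DMSO, final DMSO ≤0.1%. Cells rinsed with PBS, fixed in 70% ethanol, and stained for DNA (Hoechst). IC50/IC90 taken from best-fit curves (linear or exponential) of % survival vs concentration, ≥3 independent experiments.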

U-251 = test: Anticancer activity against human U251 cells after 72 hrs by Hoechst test; type: functional, cell-based; method in brief: as §1
Mus musculus = test: Inhibition of HDAC in po dosed mouse 4T1 tumor implanted in BALB/c mouse assessed as histone acetylation level after 4 hrs; type: functional
Method in brief: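 Balb/c mice carrying sc 4T1 tumors (5 × 10^4 cells implanted), dosed orally at 100 mg/kg once tumors reached 1.0 cm³. Tumors excised 4 h later and histones extracted; 5 µg protein run on 15% SDS gels. Western blot for acetyl-H4 (Lys-12), normalized to pan-H3; fold change versus untreated.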

HUVEC [2] = test: Antiangiogenic activity against HUVEC cells assessed as tube formation at 80 uM after 24 hrs; type: functional, cell-based; conditions: Homo sapiens
Method in brief: (§2)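 HUVEC (5 × 10^4 cells/well) seeded on a matrigel layer in supplemented EGM-2 medium. Test agent added at 80 µM, triplicate wells, incubated 3 to 24 h. Tube formation was visualized by light microscopy and photographed at ×40.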

HT-29 [3] = test: Antitumor activity against human HT29 xenografted CD1 mouse at 50 mg/kg, po; type: functional, organism-based; design: dose 50 mg/kg
Method in brief: (§3)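 Male nude CD1 mice implanted sc in the flank with HT-29 cells. Once tumors were palpable, oral dosing at 50 mg/kg (water vehicle), with vehicle-only controls; 14 controls, 12 per treated group. Tumors measured by caliper twice weekly, volume = (L × W²)/2. At the end, blood drawn for serum CEA.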

[4] = Anticancer activity against human SK-ES cells after 72 hrs by Hoechst test; type: functional, cell-based; method in brief: as §1
HT-29 [5] = test: Antitumor activity against human HT29 xenografted CD1 mouse assessed as decrease in CEA level; type: functional; method in brief: as §3
CT26 [6] = test: Anticancer activity against mouse CT26 cells after 72 hrs in the presence of succinate by Hoechst test; type: functional, cell-based; conditions: CT26, 72 h
Method in brief: (§4)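 Same 72 h Hoechst viability titration, with or without co-addition of succinic acid at 2.5 mM. IC50 and IC90 derived from dose-response curves.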

HT-29 [7] = test: Anticancer activity against human HT29 cells after 72 hrs in the presence of succinate by Hoechst test; type: functional, cell-based; conditions: HT-29, 72 h; method in brief: as §4
LS-1034 [8] = test: Anticancer activity against human LS1034 cells after 72 hrs in the presence of succinate by Hoechst test; type: functional, cell-based; conditions: LS-1034, 72 h; method in brief: as §4
LS-1034 [9] = test: Anticancer activity against human LS1034 cells after 72 hrs in the presence of HMTA by Hoechst test; type: functional, cell-based; conditions: LS-1034, 72 h
Method in brief: (§5)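 Same 72 h Hoechst viability titration, with or without co-addition of hexamethylenetetramine (HMTA) at 250 µM. IC50 and IC90 derived from dose-response curves.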

BXPC-3 [10] = test: Anticancer activity against human BXPC3 cells after 72 hrs in the presence of HMTA by Hoechst test; type: functional, cell-based; conditions: BXPC-3, 72 h; method in brief: as §5
BXPC-3 [11] = test: Anticancer activity against human BXPC3 cells after 72 hrs in the presence of succinate by Hoechst test; type: functional, cell-based; conditions: BXPC-3, 72 h; method in brief: as §4
HT-29 [12] = test: Anticancer activity against human HT29 cells after 72 hrs in the presence of HMTA by Hoechst test; type: functional, cell-based; conditions: HT-29, 72 h; method in brief: as §5
HUVEC [13] = test: Effect on cell viability of HUVEC cells after 48 hrs; type: functional, cell-based; conditions: Homo sapiens
Method in brief: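 HUVEC grown at 37 °C, 5% CO2. Seeded in 96-well plates, then exposed to a concentration titration for 48 h. Viability read by Hoechst DNA fluorescence after ethanol fixation. IC50/IC90 from best-fit curves of ≥3 independent experiments.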

HUVEC [14] = test: Antiangiogenic activity against HUVEC cells assessed as tube formation at 80 uM after 8 hrs; type: functional, cell-based; conditions: Homo sapiens; method in brief: as §2
HUVEC [15] = test: Antiangiogenic activity against HUVEC cells assessed as tube formation at 80 uM after 3 hrs; type: functional, cell-based; conditions: Homo sapiens; method in brief: as §2
CT26 [16] = test: Anticancer activity against mouse CT26 cells after 72 hrs in the presence of HMTA by Hoechst test; type: functional, cell-based; conditions: CT26, 72 h; method in brief: as §5
[17] = Anticancer activity against mouse Pan02 cells after 72 hrs by Hoechst test; type: functional, cell-based; conditions: Pan02, 72 h; method in brief: as §1
HT-29 [18] = test: Anticancer activity against human HT29 cells after 72 hrs by Hoechst test; type: functional, cell-based; conditions: HT-29, 72 h; method in brief: as §1
BXPC-3 [19] = test: Anticancer activity against human BXPC3 cells after 72 hrs in the presence of semicarbazide by Hoechst test; type: functional, cell-based; conditions: BXPC-3, 72 h
Method in brief: (§6)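 Same 72 h Hoechst viability titration, run with or without co-addition of 500 µM semicarbazide as formaldehyde scavenger. IC50 and IC90 derived from dose-response curves.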

HT-29 [20] = test: Anticancer activity against human HT29 cells after 72 hrs in the presence of semicarbazide by Hoechst test; type: functional, cell-based; conditions: HT-29, 72 h; method in brief: as §6
[21] = Anticancer activity against human MES-SA cells after 72 hrs by Hoechst test; type: functional, cell-based; method in brief: as §1
[22] = Anticancer activity against human MES-SA DXS cells after 72 hrs by Hoechst test; type: functional, cell-based; method in brief: as §1
BXPC-3 [23] = test: Anticancer activity against human BXPC3 cells after 72 hrs by Hoechst test; type: functional, cell-based; conditions: BXPC-3, 72 h; method in brief: as §1
CT26 [24] = test: Anticancer activity against mouse CT26 cells after 72 hrs in the presence of semicarbazide by Hoechst test; type: functional, cell-based; conditions: CT26, 72 h; method in brief: as §6
CT26 [25] = test: Anticancer activity against mouse CT26 cells after 72 hrs by Hoechst test; type: functional, cell-based; conditions: CT26, 72 h; method in brief: as §1
LS-1034 [26] = test: Anticancer activity against human LS1034 cells after 72 hrs in the presence of semicarbazide by Hoechst test; type: functional, cell-based; conditions: LS-1034, 72 h; method in brief: as §6
LS-1034 [27] = test: Anticancer activity against human LS1034 cells after 72 hrs by Hoechst test; type: functional, cell-based; conditions: LS-1034, 72 h; method in brief: as §1

SMILES | IC50 [1] [µM] | IC90 at 72 h [1] [µM] | IC50 (U-251; Homo sapiens, U-251, 72 h) [µM] | IC90 (U-251; Homo sapiens, U-251, 72 h) [µM] | Activity (Mus musculus) | Activity (HUVEC [2]) | Activity (HT-29 [3]) | IC50 [4] [µM] | IC90 [4] [µM] | Activity (HT-29 [5]) | IC50 (HUVEC [13]) [µM] | IC90 (HUVEC [13]) [µM] | IC50 [17] [µM] | IC90 [17] [µM] | IC50 (HT-29 [18]) [µM] | IC90 (HT-29 [18]) [µM] | IC50 (BXPC-3 [19]) [µM] | IC90 (BXPC-3 [19]) [µM] | IC50 (HT-29 [20]) [µM] | IC90 (HT-29 [20]) [µM] | also measured
O=c1[nH]c(=O)n(C2CCCO2)cc1F (centres undefined) [TEGAFUR] | 4290 | 7680 | 384 | 1280 | 2 | inactive | Active | 174 | 531 | Active | 1000 | 3400 | 179 | 637 | – | – | – | – | – | – | IC50 (CT26 [6]): 90 µM; IC90 (CT26 [6]): 311 µM; IC50 (HT-29 [7]): 158 µM; IC90 (HT-29 [7]): 644 µM; IC50 (LS-1034 [8]): 172 µM; IC90 (LS-1034 [8]): 617 µM; IC50 (LS-1034 [9]): 193 µM; IC90 (LS-1034 [9]): 852 µM; IC50 (BXPC-3 [10]): 145 µM; IC90 (BXPC-3 [10]): 654 µM; IC50 (BXPC-3 [11]): 154 µM; IC90 (BXPC-3 [11]): 719 µM; IC50 (HT-29 [12]): 158 µM; IC90 (HT-29 [12]): 612 µM; Activity (HUVEC [14]): inactive; Activity (HUVEC [15]): inactive; IC50 (CT26 [16]): 107 µM; IC90 (CT26 [16]): 464 µM
CCOP(=O)(OCC)OCn1c(=O)c(F)cn(C2CCCO2)c1=O (centres undefined) | 832 | 2790 | 73 | 287 | – | – | – | – | – | – | – | – | – | – | 19 | 80 | – | – | – | – | –
O=c1c(F)cn(C2CCCO2)c(=O)n1CO (centres undefined) | 187 | 476 | 103 | 223 | – | – | – | 45 | 80 | – | 70 | 120 | 96 | 219 | 67 | – | 160 | 460 | 164 | 303 | IC50 [21]: 79 µM; IC50 [22]: 63 µM; IC50 (BXPC-3 [23]): 74 µM; IC50 (CT26 [24]): 132 µM; IC90 (CT26 [24]): 252 µM; IC50 (CT26 [25]): 99 µM; IC90 (CT26 [25]): 170 µM; IC50 (LS-1034 [26]): 132 µM; IC90 (LS-1034 [26]): 296 µM; IC50 (LS-1034 [27]): 84 µM
CCCC(=O)OCn1c(=O)c(F)cn(C2CCCO2)c1=O (centres undefined) | 200 | 323 | 55 | – | 2 | Active | Active | 47 | 81 | Active | 100 | 170 | 46 | 149 | 35 | 84 | 88 | 280 | 51 | 138 | IC50 (U-251; u-251): 107 µM; IC50 [21]: 71 µM; IC50 [22]: 54 µM; IC50 (BXPC-3 [23]): 81 µM; IC50 (CT26 [24]): 52 µM; IC90 (CT26 [24]): 105 µM; IC50 (CT26 [25]): 27 µM; IC90 (CT26 [25]): 76 µM; IC50 (LS-1034 [26]): 34 µM; IC90 (LS-1034 [26]): 94 µM; IC50 (LS-1034 [27]): 42 µM; IC90 (LS-1034 [27]): 79 µM
